ChEMBL document CHEMBL1121917, “Structure--activity relationships in a broad-spectrum anthelmintic series. Acid chloride phenylhydrazones. 1. Aryl substitutions and chloride variations” (1981)

Tests used:
Canis familiaris [1] = organism: Canis familiaris; experiment: percent reduction in Uncinaria eggs per gram, after oral treatment of 100 mg/dog dose of compound in a single treatment; assay type: functional, Canis lupus familiaris, Egg
Ovis aries [2] = experiment: Percent reduction in Ostertagia eggs per gram, after treatment with 300 mg/kg dose of compound perorally in sheep; assay type: functional, Egg; conditions: route oral
Procedure, shortened: (§1)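 Naturally parasitized lambs, dosed orally either with a suspension by stomach tube or with finely ground compound in gelatin capsules by balling gun. Activity was scored by the clinical test method, meaning a significant fall in helminth egg counts after treatment.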

Ovis aries [3] = experiment: Percent reduction in Nematodirus eggs per gram, after treatment with 100 mg/kg dose of compound perorally in sheep; assay type: functional, Egg; conditions: route oral
Procedure, shortened: (§2)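 Naturally parasitized lambs were dosed orally at the stated mg/kg. Dosing was either as a suspension of finely ground compound by stomach tube, or as ground compound weighed into gelatin capsules and given by balling gun. Activity was scored by the clinical test method: the decrease in posttreatment helminth eggs per gram.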

Ovis aries [4] = experiment: Percent reduction in Strongyloides eggs per gram, after treatment with 400 mg/kg dose of compound perorally in sheep; assay type: functional, Egg; conditions: route oral; procedure, shortened: as §1
Ovis aries [5] = experiment: Percent reduction in Trichostrongylus eggs per gram, after treatment with 300 mg/kg dose of compound perorally in sheep; assay type: functional, Egg; conditions: route oral
Mus musculus [6] = organism: Mus musculus; experiment: Percent clearance of Nematospiroides dubius from mouse after oral treatment of 1.875 mg/mouse/day; assay type: functional
Procedure, shortened: (§3)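 Mice naturally carrying Syphacia obvelata were experimentally infected with Nematospiroides dubius and Hymenolepis nana, then grouped after a 2-week prepatency. Finely ground compound was suspended in aqueous 0.10% carboxymethylcellulose, 0.04% polysorbate 80 and 0.0042% polyparaben, and 0.1 mL was given orally by cannula once daily for 4 days to five mice. Necropsy followed 2 days later, scoring presence or absence of each parasite. Control clearance was subtracted from the treated clearance.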

Ovis aries [7] = experiment: Percent reduction in Haemonchus eggs per gram, after treatment with 400 mg/kg dose of compound perorally in sheep; assay type: functional, Egg; conditions: route oral; procedure, shortened: as §2
Ovis aries [8] = experiment: Percent reduction in Ostertagia eggs per gram, after treatment with 400 mg/kg dose of compound perorally in sheep; assay type: functional, Egg; conditions: route oral; procedure, shortened: as §1
Ovis aries [9] = experiment: Percent reduction in Trichuris eggs per gram, after treatment with 300 mg/kg dose of compound perorally in sheep; assay type: functional, Egg; conditions: route oral
Canis familiaris [10] = organism: Canis familiaris; experiment: percent reduction in Uncinaria eggs per gram, after oral treatment of 50 mg/dog dose of compound in a single treatment; assay type: functional, Canis lupus familiaris, Egg
Procedure, shortened: (§4)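 Dogs naturally infected with Toxascaris leonina were experimentally infected with mixed Ancylostoma caninum and Uncinaria stenocephala larvae. Finely ground compound was given orally in gelatin capsules. Three egg count determinations were made before and three after treatment in each experiment.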

Canis familiaris [11] = organism: Canis familiaris; experiment: percent reduction in Ancylostoma eggs per gram, after oral treatment of 50 mg/dog dose of compound in a single treatment; assay type: functional, Canis lupus familiaris, Egg
Canis familiaris [12] = organism: Canis familiaris; experiment: percent reduction in Ancylostoma eggs per gram, after oral treatment of 100 mg/dog dose of compound in a single treatment; assay type: functional, Canis lupus familiaris, Egg; procedure, shortened: as §4
Ovis aries [13] = experiment: Percent reduction in Trichuris eggs per gram, after treatment with 100 mg/kg dose of compound perorally in sheep; assay type: functional, Egg; conditions: route oral; procedure, shortened: as §1
Ovis aries [14] = experiment: Percent reduction in Trichostrongylus eggs per gram, after treatment with 100 mg/kg dose of compound perorally in sheep; assay type: functional, Egg; conditions: route oral; procedure, shortened: as §1
Ovis aries [15] = experiment: Percent reduction in Ostertagia eggs per gram, after treatment with 100 mg/kg dose of compound perorally in sheep; assay type: functional, Egg; conditions: route oral; procedure, shortened: as §2
Canis familiaris [16] = organism: Canis familiaris; experiment: percent reduction in Toxascaris eggs per gram, after oral treatment of 50 mg/dog dose of compound in a single treatment; assay type: functional, Canis lupus familiaris, Egg; procedure, shortened: as §4
Ovis aries [17] = experiment: Percent reduction in Nematodirus eggs per gram, after treatment with 400 mg/kg dose of compound perorally in sheep; assay type: functional, Egg; conditions: route oral; procedure, shortened: as §2
Ovis aries [18] = experiment: Percent reduction in Moniezia eggs per gram, after treatment with 400 mg/kg dose of compound perorally in sheep; assay type: functional, Egg; conditions: route oral; procedure, shortened: as §2
Ovis aries [19] = experiment: Percent reduction in Trichostrongylus eggs per gram, after treatment with 400 mg/kg dose of compound perorally in sheep; assay type: functional, Egg; conditions: route oral; procedure, shortened: as §1
Ovis aries [20] = experiment: Percent reduction in Oesophagostomum eggs per gram, after treatment with 100 mg/kg dose of compound perorally in sheep; assay type: functional, Egg; conditions: route oral; procedure, shortened: as §2
Ovis aries [21] = experiment: Percent reduction in Oesophagostomum eggs per gram, after treatment with 400 mg/kg dose of compound perorally in sheep; assay type: functional, Egg; conditions: route oral; procedure, shortened: as §2
Ovis aries [22] = experiment: Percent reduction in Trichuris eggs per gram, after treatment with 400 mg/kg dose of compound perorally in sheep; assay type: functional, Egg; conditions: route oral; procedure, shortened: as §1
Ovis aries [23] = experiment: Percent reduction in Haemonchus eggs per gram, after treatment with 300 mg/kg dose of compound perorally in sheep; assay type: functional, Egg; conditions: route oral; procedure, shortened: as §2
Ovis aries [24] = experiment: Percent reduction in Strongyloides eggs per gram, after treatment with 100 mg/kg dose of compound perorally in sheep; assay type: functional, Egg; conditions: route oral; procedure, shortened: as §1
Ovis aries [25] = experiment: Percent reduction in Nematodirus eggs per gram, after treatment with 300 mg/kg dose of compound perorally in sheep; assay type: functional, Egg; conditions: route oral; procedure, shortened: as §2
Ovis aries [26] = experiment: Percent reduction in Haemonchus eggs per gram, after treatment with 100 mg/kg dose of compound perorally in sheep; assay type: functional, Egg; conditions: route oral
Procedure, shortened: (§5)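 Naturally parasitized lambs received compound orally, either as the aqueous suspension by stomach tube or as finely ground powder in gelatin capsules by balling gun. Activity was judged by the clinical test method, as a significant decrease in posttreatment helminth egg counts.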

Canis familiaris [27] = organism: Canis familiaris; experiment: percent reduction in Ancylostoma eggs per gram, after oral treatment of 150 mg/dog dose of compound in a single treatment; assay type: functional, Canis lupus familiaris, Egg
Mus musculus [28] = organism: Mus musculus; experiment: Percent clearance of Syphacaia obvelata from mouse after oral treatment of 1.87 mg/mouse/day; assay type: functional; procedure, shortened: as §3
Ovis aries [29] = experiment: Percent reduction in Cooperia eggs per gram, after treatment with 400 mg/kg dose of compound perorally in sheep; assay type: functional, Egg; conditions: route oral; procedure, shortened: as §5
Canis familiaris [30] = organism: Canis familiaris; experiment: percent reduction in Toxascaris eggs per gram, after oral treatment of 150 mg/dog dose of compound in a single treatment; assay type: functional, Canis lupus familiaris, Egg
Canis familiaris [31] = organism: Canis familiaris; experiment: percent reduction in Uncinaria eggs per gram, after oral treatment of 150 mg/dog dose of compound in a single treatment; assay type: functional, Canis lupus familiaris, Egg
Ovis aries [32] = experiment: Percent reduction in Strongyloides eggs per gram, after treatment with 300 mg/kg dose of compound perorally in sheep; assay type: functional, Egg; conditions: route oral; procedure, shortened: as §1

Compound CSc1ccc(/C(Cl)=N/Nc2ccccc2)cc1 has a Reduction (Canis familiaris [1]) of 99%, a Reduction (Ovis aries [2]) of 100% and a Reduction (Ovis aries [3]) of 100%. For the same compound, the Reduction (Ovis aries [4]) was 100%, the Reduction (Ovis aries [5]) was 100% and the Parasite_Clearance (Mus musculus [6]) was 100%. It also gave a Reduction (Ovis aries [7]) of 100%, a Reduction (Ovis aries [8]) of 100% and a Reduction (Ovis aries [9]) of 73%. The Reduction (Canis familiaris [10]) was 86%, the Reduction (Canis familiaris [11]) was 91% and the Reduction (Canis familiaris [12]) was 94%. The Reduction (Ovis aries [13]) was 25%, the Reduction (Ovis aries [14]) was 98% and the Reduction (Ovis aries [15]) was 98%. The Reduction (Canis familiaris [16]) was 69%, the Reduction (Ovis aries [17]) was 100% and the Reduction (Ovis aries [18]) was 100%. For the same compound, the Reduction (Ovis aries [19]) was 100%, the Reduction (Ovis aries [20]) was 100% and the Reduction (Ovis aries [21]) was 100%. The Reduction (Ovis aries [22]) was 38%, the Reduction (Ovis aries [23]) was 100% and the Reduction (Ovis aries [24]) was 100%. The Reduction (Ovis aries [25]) was 100%, the Reduction (Ovis aries [26]) was 98% and the Reduction (Canis familiaris [27]) was 84%. For the same compound, the Parasite_Clearance (Mus musculus [28]) was 100%, the Reduction (Ovis aries [29]) was 100% and the Reduction (Canis familiaris [30]) was 100%. The Reduction (Canis familiaris [31]) was 91% and the Reduction (Ovis aries [32]) was 100%.
